The values below come from PMC11128822 (Heliyon, 2024).

pIC50: −log10 of the molar value. Read-outs that look alike come from different tables or passages of the source.

For data set [1], the system named is SARS-CoV-2. As to the kind of experiment: Lung histology of infected hamsters. The class given is in vivo, Syrian hamsters. In a few lines:
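Infected hamsters were dosed every 12 h from the time of infection. MOV was given by oral gavage under isoflurane in water with 10 % PEG400 and 2.5 % Kolliphor EL. FAV was given intraperitoneally to awake animals. Euthanasia was on D5. Lungs were collected after intratracheal instillation of 4 % formaldehyde, fixed 72 h at room temperature and paraffin-embedded. Lesions were graded semi-quantitatively (up to 4 = severe), and scores were summed.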

Data set [2] concerns SARS-CoV-2. As to the kind of experiment: microbe, parasite or virus in culture. In kind it is cell-based, human. Particulars: for viral infectious titres at the apical side of HAE vs virus control: D2 to D4.
Data set [3] deals with SARS-CoV-2. In kind it is cell-based, human. Particulars: D2 to D4.
Data set [4] has as its system SARS-CoV-2. In kind it is in vivo, Syrian hamsters. As to conditions: for reduction of lung infectious viral titers vs untreated: 300 mg/kg/day BID oral, D3.
Data set [5] deals with SARS-CoV-2. In kind it is in vivo, Syrian hamsters.
The test system of data set [6] is SARS-CoV-2. In kind it is in vivo, Syrian hamsters. Particulars: 150, 300, 400 mg/kg/day BID, from D0, D3.
The next data set has as its system cytokines in lungs. As to the kind of experiment: Expression level of seven cytokines in lungs. In kind it is in vivo, Syrian hamsters. Particulars: 300 mg/kg/day BID from D0, D5.
The test system of data set [7] is SARS-CoV-2 genome. In kind it is in vivo, Syrian hamsters. As to conditions: hamster lungs.
For data set [8], the system named is SARS-CoV-2 genome. As to the kind of experiment: Sequence analysis of the full-length viral genome in HAE supernatants. The class given is cell-based, human.
Data set [9] concerns COVID-19. As to conditions: phase 3 MOVE OUT trial; cited from earlier work.
Data set [10] relates to COVID-19. As to conditions: PANORAMIC trial, cited from earlier work.
Data set [11] is described as follows: Molnupiravir pharmacokinetics: NHC trough concentration in plasma and lung. The class given is in vivo, Syrian hamsters. In a few lines:
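MOV was given by oral gavage every 12 h, with the first dose at infection (D0), 12 h before (D-1) or 12 h after (D1). Hamsters were euthanised 15 h after the last dose on D3, giving trough values. Samples were EDTA plasma and lung lobes homogenised in 0.9 % NaCl. NHC was extracted with acetonitrile and quantified by UPLC-MS/MS (LLOQ 5 ng/mL). The partition coefficient was the lung:plasma concentration ratio.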

With `NC(=O)c1nc(F)c[nH]c1=O` [FAV, Favipiravir], in the data set on SARS-CoV-2 [1] (FAV intraperitoneally 925 mg/kg/day BID, lungs at D5), the “cumulative pathological scores vs untreated group” value is on record as “significantly different score”.
Take `CC(C)C(=O)OC[C@H]1O[C@@H](n2ccc(NO)nc2=O)[C@H](O)[C@@H]1O` [MOV, molnupiravir]: in the data set on SARS-CoV-2 [2] (0.3 μM), the “viral infectious titres at the apical side of HAE vs virus control” value (from here on “viral infectious titres … vs virus control”) is “significant decrease in infectious titres was observed only at D3”. Besides, the “viral infectious titres … vs virus control” value in the data set on SARS-CoV-2 [2] (1 μM) is listed as “Significant decrease”. Moreover, the “viral infectious titres … vs virus control” value in the data set on SARS-CoV-2 [2] (3 μM) is “Significant decrease”. For the same compound, the pIC50 (as a rule, the negative decadic logarithm of the IC50, by convention in mol/L) with SARS-CoV-2 [2] (Severe acute respiratory syndrome coronavirus 2, in Homo sapiens) was 6.00. Also, the “viral RNA yields at the apical side of HAE vs virus control” value (shortened to “viral RNA yields … vs virus control”) with SARS-CoV-2 [3] (0.3 μM) is “no significant reduction”. Further, in the data set with SARS-CoV-2 [3] (1 μM), the “viral RNA yields … vs virus control” value was “significant reduction was observed at D3 and D4”. In the data set with SARS-CoV-2 [3] (3 μM), the “viral RNA yields … vs virus control” value is “significant decrease”. For the same compound, the “infectious titers in clarified lung homogenates vs untreated animals” value with SARS-CoV-2 [4] (150, 300 and 400 mg/kg/day BID oral, from D0, lungs at D3) is “significantly lower”. Besides, in the data set with SARS-CoV-2 [4] (dose assessment experiment, 150-400 mg/kg/day BID), the “lung particle-to-infectious unit ratio vs untreated” value is listed as “No significant differences”. For the same compound, the “reduction of lung infectious viral titers vs untreated” value in the data set with SARS-CoV-2 [4] (pre-emptive (D0)) is given as 1.03 log10. For the same compound, the “lung particles to infectious unit ratio vs control” value in the data set on SARS-CoV-2 [4] (preventive (D-1), 300 mg/kg/day BID) is “significant elevation”. In addition, in the data set on SARS-CoV-2 [4] (preventive (D-1)), the “reduction of lung infectious viral titers vs untreated” value is recorded as 1.12 log10. In addition, the “viral RNA yields in lungs vs control group” value in the data set on SARS-CoV-2 [5] (300 mg/kg/day BID, three treated groups (D-1, D0, D1)) is “did not differ significantly”. In the data set with SARS-CoV-2 [5] (150 or 400 mg/kg/day BID oral, from D0, D3), the “viral RNA yields in lungs vs untreated animals” value is listed as “significant lower”. The “RNA viral yields in nasal washes vs untreated animals” value in the data set with SARS-CoV-2 [6] was “no significant differences”. In addition, in the data set on cytokines in lungs, the “expression of IL10 in lungs vs vehicle group” value is given as “reduction was not significant”, the “expression of TNF in lungs vs vehicle group” value is “reduction was not significant”, the “expression of cytokine CCl5 in lungs vs vehicle group” value is “significantly decrease” and the “expression of cytokine CxCl10 in lungs vs vehicle group” value is given as “significantly decrease”. For the same compound, the “cumulative pathological scores vs untreated group” value in the data set on SARS-CoV-2 [1] (MOV 300 mg/kg/day BID from D0, lungs at D5) is listed as “no significant difference”. In the data set with SARS-CoV-2 genome [7] (300 mg/kg/day BID), the “G to A MVs vs untreated group” value is listed as “significant increase”; the “mean frequency of transitions-type MVs vs untreated” value is recorded as “higher in the treated group compared to the untreated group, but not significantly”; the “number of MVs with a frequency greater than 10 % vs untreated” value is reported as “significant higher number”. Besides, the “mean number of MVs per genome” value with SARS-CoV-2 genome [7] (300 mg/kg/day BID from D0) stood at 29.5. In the data set with SARS-CoV-2 genome [8] (0.3 μM), the “average number of MVs per genome” value was determined as 20 and the “mean frequency of transition-type MVs” value was found to be 0.81. Moreover, in the data set on SARS-CoV-2 genome [8] (1 μM), the “average number of MVs per genome” value was 88 and the “mean frequency of transition-type MVs” value turned out to be 0.97. For the same compound, in the data set on SARS-CoV-2 genome [8] (3 μM), the “average number of MVs per genome” value was determined as 18.3 and the “mean frequency of transition-type MVs” value worked out at 0.89. Besides, in the data set on SARS-CoV-2 genome [8] (pooled analysis), the “increase of type C to U-MVs, exposed vs non-exposed HAE” value was “significance found”. For the same compound, the “efficacy in reducing the risk of hospitalisation or death” value with COVID-19 [9] is “modest efficacy”. In the data set with COVID-19 [10], the time to recovery entry was “reduced time to recovery” and the viral load result was “reduced viral load”. In addition, in the data set with COVID-19 [10] (vaccinated patients), the “reduction in the risk of hospitalisation or death” value is listed as “no reduction”.
On to `O=c1nc(NO)ccn1[C@@H]1O[C@H](CO)[C@@H](O)[C@H]1O` [NHC, β-D N4-hydroxycytidine], for which the “NHC concentration in lung, 400 mg/kg/day BID compared to 150 mg/kg/day BID” value in data set [11] (15 h after last intake) is on record as “significantly higher”. Further, in data set [11] (15 h after last intake, MOV 150, 300, 400 mg/kg/day BID oral), the “NHC plasma trough concentrations” value was “comparable between doses”. Also, in [11] (MOV 300 mg/kg/day BID from D-1, D0 or D1), the “lung and plasma NHC trough concentrations between treatment strategies” value is reported as “no difference”. Moreover, the “Lung partition coefficients (ratio of lung over plasma concentrations)” value in [11] (dose assessment experiment, all doses) is “above 1”. Further, the pulmonary partition coefficient result in [11] (therapeutic strategies experiment, 300 mg/kg/day BID) was “above 1”.
As for `CCC(CC)COC(=O)[C@H](C)N[P@](=O)(OC[C@H]1O[C@@](C#N)(c2ccc3c(N)ncnn23)[C@H](O)[C@@H]1O)Oc1ccccc1` [RDV, Remdesivir], the “infectious titres in HAE” value in the data set with SARS-CoV-2 [2] (10 μM, positive control) was “significantly reduced”.
